Assay results as given in ChEMBL document CHEMBL4325860, “Synthesis of novel 2-(1-adamantanylcarboxamido)thiophene derivatives. Selective cannabinoid type 2 (CB2) receptor agonists as potential agents for the treatment of skin inflammatory disease” (Eur J Med Chem, 2019).
Activity calls are given as the source filed them. The rule behind the calls is not given here.

What was measured:
[1] = target: Cannabinoid receptor 1 (CB1R) (Homo sapiens, UniProt P21554); assay: Displacement of [3H]CP55940 from recombinant human CB1R expressed in HEK293 cell membranes at 10 uM measured after 90 mins relative to control; conditions: membranes of HEK293 cells expressing recombinant human CB1R, probe [3H]CP55940
Cannabinoid receptor 2 [2] = target: T1, Cannabinoid receptor 2 (Homo sapiens, UniProt P34972); assay: Displacement of [3H]CP55940 from recombinant human CB2R expressed in HEK293 cell membranes at 10 uM measured after 90 mins relative to control
Homo sapiens = species on record: Homo sapiens; assay: Selectivity index, ratio of Ki for displacement of [3H]CP55940 from recombinant human CB1R expressed in HEK293 cell membranes to Ki for displacement of [3H]CP55940 from recombinant human CB2R expressed in HEK293 cell membranes
Outline: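 Competition binding on membranes of HEK cells transfected with human CB1R or CB2R, radioligand [³H]CP-55,940. Ki from at least three separate experiments run in duplicate, reported as mean. Selectivity index = Ki(CB1R)/Ki(CB2R).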

Cannabinoid receptor 1 = Cannabinoid receptor 1 (Homo sapiens, UniProt P21554); assay: Displacement of [3H]CP55940 from recombinant human CB1R expressed in HEK293 cell membranes measured after 90 mins
Cannabinoid receptor 2 [3] = target: T1, Cannabinoid receptor 2; assay: Displacement of [3H]CP55940 from recombinant human CB2R expressed in HEK293 cell membranes measured after 90 mins
Cannabinoid receptor 2 [4] = target: T1, Cannabinoid receptor 2; assay: Agonist activity at recombinant human CB2R expressed in CHOK1 cells assessed as inhibition of NKH477-stimulated intracellular cAMP levels after 30 mins by chemiluminescent assay; type: functional, cell-based
Outline: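 cAMP Hunter enzyme fragment complementation assay with chemiluminescent detection, in stable CHO cells expressing human CB2R, stimulated with NKH-477. Concentration-response curves. Response normalized with NKH-477 alone as 100%. Mean ± SEM of three independent experiments run in triplicate.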

Cannabinoid receptor 2 [5] = target: T1, Cannabinoid receptor 2; assay: Agonist activity at recombinant human CB2R expressed in CHOK1 cells assessed as inhibition of NKH477-stimulated intracellular cAMP levels preincubated for 15 mins followed by CB2R agonist JWH133 addition and measured after 30 mins by chemiluminescent assay; type: functional, cell-based
Cannabinoid receptor 2 [6] = target: T1, Cannabinoid receptor 2; assay: Activity at recombinant human CB2R expressed in CHOK1 cells assessed as effect on basal intracellular cAMP levels at higher concentration measured after 30 mins by chemiluminescent assay; type: functional, cell-based
HaCaT [7] = assay: Antiinflammatory activity in human HaCaT cells assessed as inhibition of polyinosinic polycytidylic acid-stimulated MCP2 release at 10 uM measured after 6 hrs by ELISA; type: functional, cell-based
Outline: (§1)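 HaCaT keratinocytes stimulated with poly-(I:C) at 100 µg/mL. MCP-2 release measured with test agent at 10 µM, alone or co-incubated with the CB2R antagonist AM630 at 0.1 µM.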

HaCaT [8] = assay: Antiinflammatory activity in human HaCaT cells assessed as inhibition of polyinosinic polycytidylic acid-stimulated MCP2 release at 10 uM measured after 6 hrs in presence of CB2R antagonist AM630 by ELISA; type: functional, cell-based; outline: as §1

Chain of Cannabinoid receptor 1 (CB1R) (P21554 whole entry): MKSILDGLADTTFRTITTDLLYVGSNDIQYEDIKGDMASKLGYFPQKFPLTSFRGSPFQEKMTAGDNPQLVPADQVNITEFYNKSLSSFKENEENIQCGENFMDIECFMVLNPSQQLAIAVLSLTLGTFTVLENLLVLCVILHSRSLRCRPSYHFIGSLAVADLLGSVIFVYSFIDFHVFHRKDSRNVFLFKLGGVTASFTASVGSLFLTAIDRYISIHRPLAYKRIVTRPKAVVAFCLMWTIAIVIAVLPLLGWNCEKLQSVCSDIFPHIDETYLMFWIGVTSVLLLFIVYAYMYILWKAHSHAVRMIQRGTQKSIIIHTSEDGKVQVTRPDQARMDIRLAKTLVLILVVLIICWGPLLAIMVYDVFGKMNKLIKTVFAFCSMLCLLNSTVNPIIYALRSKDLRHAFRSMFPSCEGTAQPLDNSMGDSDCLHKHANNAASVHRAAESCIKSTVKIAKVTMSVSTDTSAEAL
Chain of Cannabinoid receptor 1 (P21554 whole entry): as above
T1 sequence (P34972 whole entry): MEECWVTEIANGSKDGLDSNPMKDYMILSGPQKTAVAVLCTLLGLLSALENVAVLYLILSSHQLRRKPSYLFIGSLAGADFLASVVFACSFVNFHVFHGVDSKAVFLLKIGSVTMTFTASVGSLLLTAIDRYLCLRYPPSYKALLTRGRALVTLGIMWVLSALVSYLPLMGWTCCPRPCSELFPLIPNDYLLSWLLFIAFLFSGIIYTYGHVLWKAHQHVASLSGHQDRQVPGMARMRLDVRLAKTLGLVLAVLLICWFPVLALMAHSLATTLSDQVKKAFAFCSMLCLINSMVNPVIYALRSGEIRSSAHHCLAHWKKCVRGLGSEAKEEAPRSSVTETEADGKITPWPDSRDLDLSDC

Compound	inhibition at 1.5 h, 10 µM [1] [%]	inhibition (Cannabinoid receptor 2 [2]) [%]	Ratio Ki (Homo sapiens)	Ki (Cannabinoid receptor 1) [nM]	Ki (Cannabinoid receptor 2 [3]) [nM]	EC50 (Cannabinoid receptor 2 [4]) [nM]	inhibition (Cannabinoid receptor 2 [5])	Activity (Cannabinoid receptor 2 [6])	inhibition (HaCaT [7])	inhibition (HaCaT [8])
CCCc1c(C)sc(NC(=O)C23CC4CC(CC(C4)C2)C3)c1C(=O)OC	< 50	> 50	257							
CCCCc1sc(NC(=O)C23CC4CC(CC(C4)C2)C3)c(C(=O)OC)c1C	< 50	> 50	34	58.9	1.72	1140	inactive	inactive		
COC(=O)c1c(C)noc1NC(=O)C12CC3CC(CC(C3)C1)C2	< 50	> 50	> 154	> 10000	64.7					
COC(=O)c1c(NC(=O)NC23CC4CC(CC(C4)C2)C3)sc2c1CCCC2	< 50	> 50	> 477	> 10000	21					
COC(=O)c1c(NC(=O)N2CCCCC2)sc2c1CCCC2	< 50	> 50	> 51	> 10000	196					
COC(=O)c1c(NC(=O)Oc2ccccc2)sc2c1CCCC2	< 50	> 50	> 41	> 10000	244					
COC(=O)c1c(NC(=O)C23CC4CC(CC(C4)C2)C3)sc(C)c1C	< 50	> 50	> 1080	> 10000	9.24	318	inactive			
CCc1sc(NC(=O)C23CC4CC(CC(C4)C2)C3)c(C(=O)OC)c1C	< 50	> 50	358	2120	5.92	371	inactive			
COC(=O)c1c(NC(=O)C23CC4CC(CC(C4)C2)C3)sc2c1CCS(=O)(=O)C2	< 50	> 50	> 6	> 10000	1670					
COC(=O)c1c(NC(=O)C23CC4CC(CC(C4)C2)C3)sc2c1CCCC2	< 50	> 50	> 1970	> 10000	5.08	1530	inactive	inactive		
COC(=O)c1c(NC(=O)C23CC4CC(CC(C4)C2)C3)cnn1C	< 50	> 50	> 9	> 10000	1080					
COC(=O)c1ccsc1NC(=O)C12CC3CC(CC(C3)C1)C2	< 50	> 50	> 68	> 10000	1320					
COC(=O)c1c(NC(=O)N2CCOCC2)sc2c1CCCC2	< 50	> 50	> 4	> 10000	2490					
COC(=O)c1cccnc1NC(=O)C12CC3CC(CC(C3)C1)C2	< 50	> 50	> 8	> 10000	1220					
COC(=O)c1cc(-c2ccccc2)sc1NC(=O)C12CC3CC(CC(C3)C1)C2	< 50	> 50	> 1540	> 10000	6.48					
Cc1ccc(Cn2nc(C(=O)N[C@@H]3C(C)(C)[C@@H]4CC[C@@]3(C)C4)cc2-c2ccc(Cl)c(C)c2)cc1	< 50									
CCc1c(C)sc(NC(=O)c2ccc(F)cc2)c1C(=O)OC	< 50	> 50	> 20	> 10000	496					
CCc1c(C)sc(NC(=O)c2ccc(Cl)cc2)c1C(=O)OC	< 50	> 50	> 16	> 10000	621					
COC(=O)c1[nH]ccc1NC(=O)C12CC3CC(CC(C3)C1)C2	< 50	> 50	> 4	> 10000	2140					
COc1ccc(C(=O)c2c(C)n(CCN3CCOCC3)c3cc(I)ccc23)cc1	< 50	> 50								
COC(=O)c1cc(C)sc1NC(=O)C12CC3CC(CC(C3)C1)C2	< 50	> 50	> 433	> 10000	23.1					
COC(=O)c1c(NC(=O)C23CC4CC(CC(C4)C2)C3)sc2c1CCSC2	< 50	> 50	> 197	> 10000	50.7					
CCc1c(C)sc(NC(=O)C23CC4CC(CC(C4)C2)C3)c1C(=O)OC	< 50	> 50	75	185	2.46	197	inactive		Active	inactive
COC(=O)c1nn(C)cc1NC(=O)C12CC3CC(CC(C3)C1)C2	< 50	> 50	> 11	> 10000	845					
CCCc1cc(C(=O)OC)c(NC(=O)C23CC4CC(CC(C4)C2)C3)s1	< 50	> 50	186	1340	7.21					
CCCCCc1sc(NC(=O)C23CC4CC(CC(C4)C2)C3)c(C(=O)OC)c1-c1ccccc1	< 50	> 50	65	519	8.03					
COC(=O)c1c(-c2ccccc2)csc1NC(=O)C12CC3CC(CC(C3)C1)C2	< 50	> 50	> 285	> 10000	35					
